Entries after “also recorded” stand apart in the source; their conditions may differ. Where a SMILES comes first, the peptide text is derived from it. [ ]: non-standard residue; d: D form. Nle = CCCC[C@H](N)C(=O)O
Legend:
[1] = system: p53 and Hdm2 in RPE cells; test: Cellular p53 and Hdm2 levels in RPE cells by immunoblotting; conditions: for effect on cellular p53 and Hdm2 levels: 1–10 µM, immunoblotting; for effect on cellular p53 and Hdm2 levels / concentration exhibiting greatest increase in p53 and Hdm2: 8 h; for concentration exhibiting greatest increase in p53 and Hdm2: similar to 50 µM ALLN
[2] = target: T1, Hdm2 (Homo sapiens, UniProt Q00987); test: Hdm2 electrochemiluminescence assay; type: biochemical; conditions: for activity in Hdm2 assay: isolated from Hdm2-inhibitory fractions
T1 sequence (Q00987 whole entry): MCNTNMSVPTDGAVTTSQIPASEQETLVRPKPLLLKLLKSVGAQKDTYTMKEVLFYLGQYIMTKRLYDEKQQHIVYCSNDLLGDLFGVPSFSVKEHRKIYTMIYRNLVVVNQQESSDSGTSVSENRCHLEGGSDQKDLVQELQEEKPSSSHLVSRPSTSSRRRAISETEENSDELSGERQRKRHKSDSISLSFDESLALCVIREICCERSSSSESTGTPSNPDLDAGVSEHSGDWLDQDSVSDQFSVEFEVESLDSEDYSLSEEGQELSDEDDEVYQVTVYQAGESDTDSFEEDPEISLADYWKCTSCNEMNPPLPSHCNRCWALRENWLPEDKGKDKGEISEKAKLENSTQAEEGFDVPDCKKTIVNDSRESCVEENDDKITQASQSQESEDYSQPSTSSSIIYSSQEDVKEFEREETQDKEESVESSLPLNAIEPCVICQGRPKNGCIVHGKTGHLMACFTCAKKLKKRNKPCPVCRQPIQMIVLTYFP

[3] = system: p53 in U2OS cells; type: cell-based, human; conditions: U2OS co-transfected with p53 and Hdm2; 8 h; 50 µM ALLN or 3–15 µM 5
[4] = system: HCT116-p53^+ and HCT116-p53^− cells; test: Killing of HCT116-p53+ compared to HCT116-p53- cells; type: cell-based, human; conditions: HCT116-p53+ vs HCT116-p53−; data not shown
[5] = system: A9 cells; test: Cell death by trypan blue exclusion, p53-deficient MEFs; type: cell-based, mouse; conditions: 5–20 µM, 20 h
[6] = system: RPE-E1A cells; test: Cell death by trypan blue exclusion, RPE-E1A cells; type: cell-based, human; conditions: 3–25 µM, 17 h
[7] = system: Hdm2 in p53^−/−mdm2^−/− mouse embryo fibroblasts; type: cell-based; conditions: 10 µM, 8 h; Hdm2 under p53-independent CMV promoter
[8] = system: C8 cells; test: Cell death by trypan blue exclusion, wild-type p53 MEFs; type: cell-based, mouse; conditions: 5–20 µM, 20 h
[9] = system: RPE cells; test: Cell death by trypan blue exclusion, parental RPE cells; type: cell-based, human; conditions: 3–25 µM, 17 h
[10] = system: U2OS-pG13 cells (p53-responsive luciferase reporter); test: p53-responsive luciferase reporter assay in U2OS-pG13 cells; type: cell-based, human; conditions: 1–10 µM, 22 h
How it was run: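 U2OS-pG13 cells carry endogenous wild-type p53 and a stably expressed p53-responsive luciferase reporter (pG13). They were incubated for 22 h with test compound at 1–10 µM, with adriamycin at 1 µg/ml as reference. Cells were lysed in reporter lysis buffer and spun at 14,000 g for 20 min. Supernatant luciferase was read as RLU. Values are mean and standard deviation of three independent experiments.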

[11] = system: C8 cells; test: PARP cleavage by immunoblotting, C8 cells; type: cell-based, mouse; conditions: 5–20 µM, 14 h
[12] = system: p53 in HCT116 colon carcinoma cells; test: ALLN-induced ubiquitylated p53 in HCT116 cells expressing wild-type p53; type: cell-based, human; conditions: treatment with both 5 and ALLN; data not shown
[13] = Stability of the compound observed while conducting experiments; type: physicochemical
[14] = target: T1, Hdm2; conditions: cited from earlier work

With `COc1c(C)c(CCN(C)C)c2c(c1OC)SSSSS2` [Compound 3, N,N-dimethyl-5-methylvaracin] the “effect on cellular p53 and Hdm2 levels” value ([1]; RPE cells) was “no discernable cellular effects” and the “activity in Hdm2 assay” value [2] was “very little activity”.

With `NCCc1c2c(c3nccc4c3c1Nc1ccccc1-4)OCS2` [Compound 5, Lissoclinidine B] the “effect on p53 degradation / p53 level” value [3] was “blocked p53 degradation in a dose-dependent manner; also recorded: inhibits Hdm2-mediated p53 degradation”, the “ubiquitylated forms of p53” value [3] was “absent” and the p53-dependent killing [4] was “p53-dependent killing”. For the same compound, the cell death [5] was “relatively resistant”, the cell death [6] was “clear dose-dependent increase in cell death; also recorded: selectively kills transformed cells” and the “effect on cellular Hdm2” value [7] was “increased Hdm2; also recorded: stabilized Hdm2 in MEFs”. The “effect on cellular p53 and Hdm2 levels” value ([1]; RPE cells) was “increased p53 and Hdm2 in cells in a dose-dependent manner”, the “concentration exhibiting greatest increase in p53 and Hdm2” value ([1]; RPE cells) was 10 µM and the cell death [8] was “marked increase in cell death; also recorded: selectively kills cells expressing wild-type p53”. The IC50 [2] was 98.1 ± 6 µM, the cell death [9] was “no effect” and the “luciferase activity (p53-dependent transactivation)” value [10] was “dose-dependent increase in luciferase activity; also recorded: activates p53 transcription”. For the same compound, the “PARP cleavage (apoptosis)” value [11] was “cleavage of the poly (ADP-ribose) polymerase (PARP) was observed; also recorded: induces apoptosis in C8 cells” and the “effect on ALLN-induced ubiquitylated p53” value [12] was “prevented the accumulation of ALLN-induced ubiquitylated p53”.

With `COc1cc(CCN)c2c(c1OC)SSSSS2` [Compound 2, varacin] the “effect on cellular p53 and Hdm2 levels” value ([1]; RPE cells) was “no discernable cellular effects” and the “activity in Hdm2 assay” value [2] was “very little activity”.

In the case of `CSC1=C(CCN)c2nc3ccccc3c3ccnc(c23)C1=O` [Compound 4, Diplamine B], the “effect on cellular Hdm2” value [7] is reported as “increased Hdm2; also recorded: stabilized Hdm2 in MEFs”, the “effect on cellular p53 and Hdm2 levels” value ([1]; RPE cells) is reported as “increased p53 and Hdm2 in cells in a dose-dependent manner” and the “concentration exhibiting greatest increase in p53 and Hdm2” value ([1]; RPE cells) is reported as 10 µM. The “stability” value [13] was “fairly unstable and degraded over time”.

In the case of `c1ccc2c3ccn4cc5c(cc4c-3nc2c1)CCCC5` [sempervirine], the “inhibition of auto-ubiquitylation of Hdm2” value [14] is listed as “inhibits auto-ubiquitylation of Hdm2”.

For `COc1cc(CCN(C)C)c2c(c1O)SSSSS2` [Compound 1, Isolissoclinotoxin B], the “effect on p53 levels” value ([1]; RPE cells, at 1 µM) was “did not increase p53 levels” and the “toxicity to RPE cells” value ([1]; at 10 µM) was “toxic”.

With `CCCC[C@@H](C=O)NC(=O)[C@H](CC(C)C)NC(=O)[C@H](CC(C)C)NC(C)=O` [ALLN, N-acetyl-leucyl-leucyl-norleucinal, reference compound] (Ac-Leu-Leu-[Nle]-aldehyde) the “effect on p53 degradation / p53 level” value [3] was “accumulation of p53” and the “ubiquitylated forms of p53” value [3] was “higher molecular weight forms of the protein indicative of ubiquitylation”.

— paper PMC2718708 (Bioorganic & medicinal chemistry, 2008)
